p47phox inh: blocks human p47phox regulatory protein of NADPH oxidases; P14598; p47phox/p22phox peptide binding, fluorescence polarization, 2 h; inhibition, % at 24.7 µM; 220,000 tested, 0.53% active; AID 1274;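 further: 0% = p47phox with labelled peptide and 100% = labelled peptide alone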
RBBP9 inhibitor: human RBBP9 hydrolase inhibition | recombinant RBBP9, FP-Rh probe fluorescence polarization | inhibition, % at 7.94 µM | 220,000 tested, 0.2% active | AID 1515;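 active means inhibition above the campaign mean of all tested compounds plus 3 SD, cut at about 14% in these data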;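 further: plate controls were DMSO wells with RBBP9 for no effect and wells lacking RBBP9 protein for full effect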
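Assay system: recombinant human RBBP9; Reagent: Serine-hydrolase probe FP-Rh, 375 nM pre-mixing; Doses: 7.94 µM single dose, 0.794% DMSO; Incubation: 30 min then 45 min, 25 °C; Detection: fluorescence polarization (mP), excitation 525 nm, emission 598 nm; Evaluation: percent inhibition from mP, scaled between DMSO and no-protein wells.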
eIF4E 4G PPI: eIF4E/eIF4G interaction inhibition in translation initiation | P63073+Q04637 | TR-FRET eIF4E-eIF4GI(517-606) binding, 2 h | inhibition, % at 21.7 µM | 220,000 tested, 0.37% active;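 further: 0% = full FRET control wells and 100% = background wells lacking eIF4GI fragment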
14-3-3 Bad inh: disrupts binding of bovine 14-3-3 zeta to phospho-Bad peptide; AID 781; TR-FRET 14-3-3zeta/Dy647-pBad peptide displacement, 1 h; P63103; 220,000 tested, 0.71% active; inhibition, % at 21.7 µM;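 active means inhibition above about 70%, limit read from the data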;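 further: 0% = full 14-3-3 plus peptide FRET controls and 100% = background without 14-3-3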
Wee1 stabilizer: blocks degradation of human Wee1 kinase; P30291; HeLa Luc-Wee1K328M stability, luciferase luminescence; 100% = proteasome inhibitor MG132 effect; reporter increase, % at 5 µM; 220,000 tested, 1.2% active;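 active means activation above the mean of all tested compounds plus 3 SD, set per screening run, cut at about 8.8% in these data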;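 further: cells exposed to compound for 20 h before luminescence read; 0% = DMSO alone and 100% = MG132 at 30 µM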
Numbers without * were called inactive; / = no result given; + = active, no number; [ ] = another dose, or the depositor's remark. The list is not random: actives were taken first. Their share in the collection is about 2.8%.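 How the source made its calls, unless noted: active means inhibition above about 30% (limit read from the data); inactive means the rest.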

SMILES	p47phox inh	RBBP9 inhibitor	eIF4E 4G PPI	14-3-3 Bad inh	Wee1 stabilizer
CCc1ccccc1OCCCCN1CCCC1	-8	1	6	66	-1
c1ccc2[nH]c(SN3CCOCC3)nc2c1	22	1	44*[fluorescence artefact?]	13	-3
CCc1cc(CNC(=O)CC2C(=O)NCCN2Cc2cccc(OC)c2)on1 (stereo unspecified)	5	-3	0	-9	1
CN(C)CCNc1nc2sc3c(c2c(=O)n1-c1ccccc1)CCCCC3	-11	-6	79*	-7	2
Cc1ccc(S(=O)(=O)N2CCN(CC(=O)N(CC(C)C)c3c(N)n(CC(C)C)c(=O)[nH]c3=O)CC2)c(C)c1	-12	3	2	-3	3
CCOC(=O)c1ccc2nc(C(F)(F)F)[nH]c(=O)c2c1	-8	-1	-4	77*	1
CC1(C)Cc2c(C#N)c(N)sc(=S)c2CS1	52*	-3	-5	63	0
COc1ccc(CN2CCN(C(=O)c3cccs3)CC2)cc1Br	10	-6	19	78*	0
O=C(c1sc2ccccc2c1Cl)N(Cc1ccccc1Cl)C1CCS(=O)(=O)C1 (stereo unspecified)	10	3	1	-3	9.4*
Cc1ccc(-c2csc(N3N=C(c4ccccc4)/C(=C\c4ccc(N(C)C)cc4)C3=O)n2)cc1	51*	-13	-23	-25	-1
Cc1cccc(C)c1NC(=O)CN(c1ccccn1)S(=O)(=O)c1ccccc1	1	-8	1	6	0
Cc1ccc(NC(=S)N(C)C)cc1C	-9	-4	-1	0	2
COc1cc(/C=c2\sc3nc(-c4ccncc4)nn3c2=O)ccc1OC(C)=O	-6	-6	-4	24	3
COc1cc(Br)cc(CN2CCN(C/C=C/c3ccccc3)CC2)c1O	-1	5	6	68	0
CCCCCCCCCCCCCCCCn1cc[n+](C)c1	102*	-7	43*	95*	-5
O=C(NCc1ccccn1)C(=O)C1C(=O)Nc2ccccc21 (stereo unspecified)	39*	5	4	0	9.5*
O=C(CN1CCCC1)Nc1c2c(nc3ccccc13)N(Cc1ccccc1)CC2	-18	10	0	84*	3
O=C1NC(=S)N/C1=C\c1ccc(Oc2ccc(C(F)(F)F)cc2[N+](=O)[O-])c(Cl)c1	-11	-7	4	-3	-1
CC(C)N1CCc2c(sc(NC(=O)c3cc4cc([N+](=O)[O-])ccc4s3)c2C(N)=O)C1	19	2	4	95*	-1
COc1ccc(CN2CCOCCOCCOCC2)cc1	-7	-4	-2	1	-1
COc1ccc(C(=O)Nc2c(Cl)cc(Cl)cc2C(=O)N2CCOCC2)cc1	-3	-2	0	-3	8.9*
COC(=O)c1ccccc1NC(=O)Cn1nc2n(C)c3ccccc3n2c(=O)c1=O	0	-10	3	93*	0
CCCCC(=O)N/N=C(C)/C=C/c1ccccc1F	-2	-4	-2	-3	-3
Cc1nc2ccc(NC3=NCCCCC3)cc2s1	0	0	5	79*	-2
CCCCN=Cc1c(C)[nH]n(-c2ccccc2)c1=S	-4	-8	2	-38	3
SMILES	p47phox inh	RBBP9 inhibitor	eIF4E 4G PPI	14-3-3 Bad inh	Wee1 stabilizer
O=C1C2C3C=CC(C4CC34)C2C(=O)N1/N=C/c1ccc(-c2ccc([N+](=O)[O-])cc2)o1 (stereo unspecified)	-25	0	3	2	2
CCOc1ccc(S(=O)(=O)NCCOC)cc1C	0	-8	1	73*	1
COc1cc(CNCC2CCCO2)ccc1OCC(N)=O (stereo unspecified)	1	-1	-1	-11	-1
COc1cc(C(=O)NC(CCSC)C(=O)OCc2cc([N+](=O)[O-])cc3c2OCOC3)cc(OC)c1OC (stereo unspecified)	-1	2	1	-7	9.6*
Cc1ccc(N2C(=O)CC2(C#N)c2ccc(OCc3ccccc3)cc2)cc1 (stereo unspecified)	-6	-4	-5	-6	-2
CCC(=O)Nc1nnc(-c2ccc(Cl)s2)o1	0	-2	-1	-16	9.3*
O=C1OCC2=C1C(c1ccc(F)cc1)CC(=O)N2c1ccc(F)cc1 (stereo unspecified)	-1	-7	-2	-4	-1
CCCn1c(SCC(=O)NC2CCCCC2)nnc1-c1ccccn1	-4	10	1	4	-2
CN(C)CCNc1nc2sc3c(c2c(=O)n1-c1ccc(F)cc1)CCCCC3	-8	-4	1	5	3
CC(=O)Nc1nc2ccccc2n1CCN1CCOCC1	-4	-13	-3	10	-3
CC(=O)N1CCc2cc(Br)cc(S(=O)(=O)N3CCN(c4ccccn4)CC3)c21	/	5	/	/	7
C=CCc1c(C)nc(-c2ccccc2)nc1N/N=C(\C)c1ccc(N)cc1	-1	0	0	74*[fluorescence artefact?]	-3
CC1(C)CC(=O)C=C(NCc2cccnc2)C1	4	-7	8	49	9.3*
CCO/C(=C/c1sc2ccc(OC)cc2[n+]1CCCS(=O)(=O)[O-])CC	-40	0	-3	29	0
Cc1ccc2nc(N3CC(=O)Nc4ccccc43)nc(-c3ccccc3)c2c1	-13	-2	4	1	9.6*
COC(=O)CC1C(=O)NCCN1C(=O)CSc1nc2ccccc2c(=O)n1CC(C)C (stereo unspecified)	0	-7	2	-20	2
O=C(O)CCCN1C(=O)/C(=C/C=C/c2ccco2)SC1=S	-64	3	32*	76*	1
O=C(/C=C/c1ccc(Br)cc1)NC(=S)N1CCOCC1	7	-10	-7	-16	-1
O=C1N=C2N(CCN3CCCCC3)c3ccccc3N2/C1=C\c1ccc([N+](=O)[O-])o1	-13	-7	12	88*	-1
CN(C)c1ccc(CNCCC2CCOC(C)(C)C2)cc1 (stereo unspecified)	-11	-1	-7	92*	-2
CCOC(=O)c1sc2cccc(F)c2c1N	-6	-12	-2	-12	33*
Cc1nc(-c2ccccn2)nc(N2CCOCC2)c1Cl	-5	-3	1	3	10*
O=C(c1ccc(Cl)cc1)n1c(NCc2ccccc2)n[nH]c1=S	-7	-2	0	82*	-1
CC(=O)c1ccc(NC(=O)CSc2ccsc2[N+](=O)[O-])cc1	-15	-8	32*	15	0
CCOc1ccc2nc(COC(=O)c3ccco3)c(C(C)=O)[n+]([O-])c2c1	48*	-1	5	17	-1
CN(C)c1ccc(/C=N/NC(=O)COc2ccccc2)cc1	-14	2	3	-8	-1
